Bioassay records deposited in PubChem BioAssay by Broad Institute.
This is a sample that favours compounds with a hit; in the whole collection about 2.6% have one here.
Xi reactivation: activators of inactive X chromosome reactivation, primary screen, imaging, XiGFP fibroblasts, GFP high-content imaging, set 2 | 360,000 tested, 0.055% active | activation, % at 7.58 µM | AID 743238, 2013 | XiGFP mouse fibroblasts, % GFP-positive cells imaging, 3 d; cells co-treated with 5-aza-dC sensitizer; scaled so ellipticine positive control = 100%;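 active = mean normalized replicate activation at least 10% and every replicate at or above 10%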;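 note: 0% = median of on-plate neutral control wells and 100% = ellipticine 6 µM median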
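System: XiGFP fibroblasts, SV40-immortalized. Medium: DMEM plus 5-aza-dC sensitizer. Doses: single point. Timing: 3 d treatment, 15 min room-temperature fixation. Control set: ellipticine 6 µM.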
Ecoli rRNA inh: reduced GFP signal of wild-type E. coli, primary screen, bacterial rRNA inhibitor project, GFP/RFP fluorescence, OD600, single point; E. coli WT GFP vs humanized-ribosome RFP mutants, 24 h; hits give low values; DMSO median 0, no signal -100; GFP signal change (wild-type ribosome), % (concentration not given with the values); 350,000 tested, 1.6% active;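 active = significant combined selectivity score with lowered wild-type GFP, culture density cut under 30%, mutant RFP and density less affected; inactive = any of these conditions unmet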
SR-BI DiI inh: inhibitors of SR-BI mediated HDL lipid uptake, primary screen, ldlA[mSR-BI] cells, fluorescence, single point. ldlA[mSR-BI] CHO cells, DiI-HDL uptake fluorescence, 3 h. inhibition, % at 12.5 µM. 320,000 tested, 0.96% active;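 active = mean replicate inhibition of at least 70% and a set share of replicates each scoring 70 or more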;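 note: 0% = median of neutral control wells and 100% = median of positive control wells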
dFosB activator: activators of delta FosB homodimer, primary screen, biochemical, fluorescence polarization, TAMRA-CDK5 oligo, single point. Protein FosB (Mus musculus), P13346. purified delta FosB; percent of positive-control signal above neutral wells. activation, % at 25 µM. 340,000 tested, 0.99% active;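 active = mean activation above about 17%, with every replicate also reaching it, limit read from the data, passing the limit was not always enough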
Target sequence (P13346 whole entry, looked up): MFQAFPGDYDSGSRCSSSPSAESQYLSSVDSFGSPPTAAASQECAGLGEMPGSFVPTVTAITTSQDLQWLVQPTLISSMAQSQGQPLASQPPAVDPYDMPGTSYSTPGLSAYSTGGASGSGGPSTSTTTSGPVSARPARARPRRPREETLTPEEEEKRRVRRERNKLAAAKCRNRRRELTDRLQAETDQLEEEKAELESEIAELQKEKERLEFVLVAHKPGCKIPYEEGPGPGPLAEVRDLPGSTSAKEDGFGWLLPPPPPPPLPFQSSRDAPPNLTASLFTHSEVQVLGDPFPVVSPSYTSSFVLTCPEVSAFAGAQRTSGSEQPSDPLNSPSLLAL
SR-BI DiI-HDL act: activators of SR-BI mediated DiI-HDL uptake, primary screen, ldlA[mSR-BI] CHO cells, DiI fluorescence; 3 h; 100 = double the neutral-control signal; activation, % at 12.5 µM; 320,000 tested, 0.096% active; AID 504775, 2011;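 active = mean replicate activation of at least 60% and every replicate at or above 60%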;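 note: 0% = median plate neutral-control signal and 100% = twice that signal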
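System: CHO ldlA[mSR-BI] cells / Medium: HEPES-buffered (25 mM, pH 7.4) F12 plus 0.5% BSA / Probe or stimulus: labelled HDL, 10 µg/mL / Doses: single compound concentration, delivered by pin transfer / Schedule: 3 h, 37 °C / Measured by: DiI fluorescence, bottom read / Measure: cell-associated DiI fluorescence as measure of HDL uptake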
PvdQ inh: P. aeruginosa PvdQ acylase inhibitors, primary screen, biochemical, fluorescence, plate reader and imaging, single point. PvdQ acylase [Pseudomonas aeruginosa LESB58]. AID 488965, 2010. 340,000 tested, 0.063% active. purified PvdQ acylase. inhibition, % at 10 µM; in the data active = inhibition above about 30%, passing the limit was not always enough;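 note: 0% = vehicle neutral wells and 100% = reference inhibitor wells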
The depositor's hits bear a star; ? = inconclusive; . = not tested or not shown.

SMILES | Xi reactivation | Ecoli rRNA inh | SR-BI DiI inh | dFosB activator | SR-BI DiI-HDL act | PvdQ inh
COc1ccc(S(=O)(=O)N(C)C[C@@H]2Oc3ccc(NS(=O)(=O)c4cccs4)cc3CC(=O)N([C@@H](C)CO)C[C@H]2C)cc1 | 0 | -2 | . | . | . | .
COc1cccc(NC(=O)COC(=O)c2sccc2C)c1 | 0 | -21* | 17 | -4 | -17 | -5
Cc1ccccc1C(=O)Nc1nnc(SC(C)C)s1 | -1 | 0 | 2 | -6 | -2 | 5
CC(=O)C1=C(C)NC(SCC(=O)Nc2nc3ccccc3s2)=C(C#N)C1c1ccc(Cl)cc1 (stereo unspecified) | 0 | 2 | 3 | 10 | -3 | -6
O=C(NNC(=O)c1cc(Cl)ccc1O)c1cccs1 | 0 | -8 | 89* | 11 | -89 | -12
CCOc1ccc(/C=N/NC(=O)c2cc(-c3cccn3C)n[nH]2)cc1 | 0 | -26* | 57 | 0 | -57 | -1
Cc1ccc(S(=O)(=O)Nc2ccc3c(c2)C(=O)N([C@@H](C)CO)C[C@@H](C)[C@H](CN(C)C)OCCCC[C@@H](C)O3)cc1 | 0 | 2 | . | . | . | .
COc1ccc(-n2nc(C#N)c(Cl)cc2=O)cc1 | 0 | -43* | -53 | -1 | 53 | -14
COc1ccc2c3c([nH]c2c1)[C@H](CO)N(Cc1ccccc1F)CC31CN(C(=O)C2CCCC2)C1 | 0 | -6 | . | . | . | .
CN(C)c1ccc(/C=C2\CCC/C(=C\c3ccccc3)C2=O)cc1 | 0 | 2 | 5 | -6 | -5 | -8
CCN1CCN(CCCNC(=O)c2ccc3c(c2)NC(=O)/C(=C\c2cccc(C)c2)S3)CC1 | 0 | -55 | -10 | 2 | 10 | -5
COc1ccc(-c2nc(C#N)c(NCc3ccc(F)cc3)o2)cc1OC | . | . | 74* | -1 | -74 | -13
COc1ccc(C(C)=O)cc1CSc1nnnn1-c1ccc(O)cc1 | 0 | -48* | . | -9 | . | -6
COc1ccc(-c2cc(C(=O)Nc3cc(C)n(Cc4ccc(Cl)cc4)n3)no2)cc1OC | . | -12 | ? | 32* | -70 | -13
CCOc1cccc(/C=N/NC(=O)c2cc(C3CC3)[nH]n2)c1O | 0 | -17* | 39 | 8 | -39 | -13
CCN(CC)CCCNc1nc2cc(OC)c(OC)cc2c2nc(-c3cccnc3)nn12 | . | . | -7 | 245* | 7 | -6
Nc1ccc(-n2cnc3cc([N+](=O)[O-])ccc32)cc1 | . | . | -9 | 4 | 9 | -13
O=C(c1ccc(-c2ccccc2)c(F)c1)C1CCCN(CCCn2cccn2)C1 (stereo unspecified) | 0 | -22* | 16 | -6 | -16 | -6
Cc1noc(C)c1NC(=O)N(C)C[C@H]1OCCCC[C@@H](C)Oc2ccc(NC(=O)Nc3ccc4c(c3)OCO4)cc2C(=O)N([C@@H](C)CO)C[C@H]1C | -1 | 2 | . | . | . | .
Cc1ccc(S(=O)(=O)N2CC=C(c3c(C)n(C)c4ccccc34)CC2)cc1 | 0 | -10 | -24 | 11 | 24 | -15
CC(=O)N(Cc1ccccc1)c1ncc2c(n1)c(=O)c(C#N)c1ccccn12 | . | . | -28 | -1 | 28 | 6
CCCOc1ccc(NC(=O)CC2C(=O)N(CC)C(=S)N2CCCN2CCN(Cc3ccccc3)CC2)cc1 (stereo unspecified) | 0 | -14 | -14 | 0 | 14 | 2
CCOC(=O)C(=O)NC12CC3CC(CC(C3)C1)C2 | 0 | -5 | -63 | 4 | 63* | -14
COc1ccc(OC)c(Nc2nc(NCCO)c3ccccc3n2)c1 | 0 | 4 | 17 | 31* | -17 | -13
Cc1nc(N/N=C/c2ccc(O)cc2)c2cnn(-c3ccccc3)c2n1 | 0 | -13 | 75* | -1 | -75 | -5
SMILES | Xi reactivation | Ecoli rRNA inh | SR-BI DiI inh | dFosB activator | SR-BI DiI-HDL act | PvdQ inh
Cc1cc(-c2nnc(SCC(=O)Nc3nc(-c4ccc(Cl)cc4)cs3)o2)no1 | 0 | -33* | 20 | 10 | -20 | -17
O=C(C[C@H]1CC[C@H]2[C@@H](COC[C@@H](O)CN2C(=O)Nc2cc(Cl)cc(Cl)c2)O1)N1CCOCC1 | 0 | -27* | . | . | . | .
COc1cccc2cc(-c3cc(=O)oc4ccc(OCC(C)=O)cc34)oc12 | 0 | 3 | 46 | -9 | -46 | -8
O=C(O)c1ccc(CS(=O)(=O)c2c(Cl)cccc2Cl)o1 | 0 | 24 | 2 | 3 | -2 | -13
CC(C)(C)SCCNC(=O)c1ccc(Cl)c([N+](=O)[O-])c1 | 0 | . | -79 | -5 | 79* | -6
CCc1nc2cc3sc(CC)nc3cc2s1 | 0 | 5 | -4 | -19 | 4 | 12
Cc1cc(C)cc(NC(=O)CCn2c(=S)[nH]c3ccccc3c2=O)c1 | 0 | 1 | 11 | 30* | -11 | -1
C[C@@H]1CC=C[C@@H]2[C@H]1C(=O)N(Cc1ccccc1)[C@H]2c1cccc(Br)c1 | 0 | -4 | 6 | 0 | -6 | 1
COc1ccccc1-c1cc2nc(NCCc3ccncc3)ccn2n1 | 0 | -17* | . | . | . | .
Cc1ccccc1NS(=O)(=O)c1cc(C(=O)Nc2cccc([N+](=O)[O-])c2)ccc1C | 0 | . | 72* | 5 | -72 | -13
COc1ccc(C=NNc2ccc([N+](=O)[O-])cc2S(=O)(=O)Nc2ccccc2C(=O)O)cc1OC | 0 | -23* | 0 | -8 | 0 | 5
CCOc1ccccc1/C=N/NC(=O)c1cccc(S(=O)(=O)N(CC)CC)c1 | 0 | -6 | 77* | -6 | -77 | -9
Cc1ccc(C(=O)N/C(=C\c2ccc(-c3cccc([N+](=O)[O-])c3)o2)C(=O)NCCCN2CCOCC2)cc1 | 0 | -14 | 78* | 9 | -78 | -3
CCCCCCNC(=O)O[C@H]1Cn2c(=O)ccc(=O)n2[C@@H]2CN(S(=O)(=O)c3ccc(C)cc3)C[C@]12O | 0 | -26* | . | . | . | .
COc1cc(OC)cc(C(=O)NC2CCN(CCCOc3ccccc3)CC2)c1 | 0 | 22 | 21 | -8 | -21 | -8
CCOc1ccccc1N(C(=O)c1snc(C(N)=O)c1N)C(C(=O)NCc1ccccc1)c1ccc(O)cc1 (stereo unspecified) | 0 | -11 | . | -5 | . | -12
Cc1ccc(OCc2nnc(SCC(N)=O)n2N)cc1 | 0 | -12 | . | 0 | . | -13
COc1cc(N/N=C(\C)c2ccc(O)c(C)c2)nc(-c2ccccc2)n1 | 0 | -37* | 92* | -4 | -92 | -3
Nc1nc(CSC(=S)N2CCCCC2)nc(Nc2ccccc2)n1 | 0 | -4 | 1 | 3 | -1 | -3
O=C(COC(=O)c1sc2ccccc2c1Cl)NC1CCCCC1 | 1 | . | -12 | 1 | 12 | -6
NC(=O)COC(=O)/C=C/c1ccc(S(=O)(=O)N2CCCCCC2)cc1 | 0 | -4 | 4 | 2 | -4 | -18
